Results: paper PMC2761767 (Journal of medicinal chemistry, 2009)
Like-named read-outs stand apart in the source and are kept apart here.

Key:
HL-60 (leukemia) cells = test: MTT cytotoxicity assay, HL-60; format: cell-based, human; settings: read-out: IC50, in vitro cytotoxicity, HL-60, HL-60 cells
[1] = test system: HCT-116 (colon cancer) cells; test: MTT cytotoxicity assay, HCT-116; format: cell-based, human; settings: read-out: IC50, in vitro cytotoxicity, HCT-116, HCT-116 cells
Hep 3B (hepatoma) cells = test: MTT cytotoxicity assay, Hep 3B; format: cell-based, human; settings: read-out: IC50, in vitro cytotoxicity, Hep 3B, Hep 3B cells
[2] = test system: A549 (non-small cell lung carcinoma) cells; test: SRB cytotoxicity assay, A549; format: cell-based, human; settings: read-out: IC50, in vitro cytotoxicity, A549
Outline: (§1)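 Cells exposed to test compound or DMSO vehicle for the stated periods, then fixed with 10% TCA. Staining used 0.4% (w/v) sulforhodamine B in 1% acetic acid, with unbound dye washed out in 1% acetic acid. Bound dye was dissolved in 10 mM Trizma base and absorbance read at 515 nm. IC50 taken from the resulting absorbance data.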

[3] = test system: KB (epidermoid carcinoma of the nasopharynx) cells; test: SRB cytotoxicity assay, KB; format: cell-based, human; settings: read-out: IC50, in vitro cytotoxicity, KB
Outline: as §1

[4] = test system: KB-VIN (p-glycoprotein-expressing epidermoid carcinoma of the nasopharynx) cells; test: SRB cytotoxicity assay, KB-VIN; format: cell-based, human; settings: read-out: IC50, in vitro cytotoxicity, Kb-VIN, KB-VIN cells (vincristine-resistant)
Outline: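 For A549, KB, KB-VIN and DU145, an SRB assay was used. Cells were exposed to the test compound or DMSO, fixed with 10% TCA and stained with 0.4% (w/v) SRB in 1% acetic acid. Unbound dye was washed out with 1% acetic acid, bound dye solubilized in 10 mM Trizma base, and absorbance read at 515 nm.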

[5] = test system: DU145 (prostate cancer) cells; test: SRB cytotoxicity assay, DU145; format: cell-based, human; settings: read-out: IC50, in vitro cytotoxicity, DU145
Outline: as §1

tubulin = test: Inhibition of [3H]colchicine binding to tubulin; settings: 1 µM tubulin, 5 µM [3H]colchicine, 10 min at 37 °C; for Inhibition of Colchicine Binding % inhibition at tested concentration, 1 µM: 1 µM inhibitor; for Inhibition of Colchicine Binding % inhibition at tested concentration, 5 µM: 5 µM inhibitor
[6] = test system: seven human cancer cell lines (HL-60, HCT-116, A549, Hep 3B, KB, KB-VIN, DU145); test: In vitro cytotoxicity, all seven cancer cell lines together; format: cell-based; settings: read-out: IC50 values, range over all seven cancer cell lines
OVCAR-3 xenograft = settings: ip, once weekly for 3 courses, cited from earlier work
[7] = ip, once weekly for 3 courses; prior in vivo study; cited from earlier work
[8] = test system: 60 human tumor cell lines; test: NCI screening against 60 human tumor cell lines; format: cell-based
[9] = mice model, unpublished data
[10] = test system: HL-60, HCT-116, H226, A549, Hep G2 and A498 cancer cell lines; test: Cytotoxicity of deacetylated amides 46-53; format: cell-based; settings: read-out: IC50 values, cytotoxicity

Row | Molecule | IC50 (HL-60 (leukemia) cells) [µM] | IC50 [1] [µM] | IC50 (Hep 3B (hepatoma) cells) [µM] | IC50 [2] [µM] | IC50 [3] [µM] | IC50 [4] [µM] | IC50 [5] [µM] | further results
1 | 2-(1-Anthracenyl)-6,7-methylenedioxyquinolin-4-one [Compound 45] | 0.53 | 1.6 | 2.2 | – | – | – | – | –
2 | 2-(1-Naphthalenyl)-6,7-methylenedioxyquinolin-4-one [Compound 39] | 0.07 | 0.07 | 0.07 | 0.13 | 0.13 | 0.19 | 0.13 | Inhibition of Colchicine Binding % inhibition at tested concentration, 1 µM (tubulin): 33%; Inhibition of Colchicine Binding % inhibition at tested concentration, 5 µM (tubulin): 67%; IC50 [6]: 0.07 to 0.19 µM
3 | 2-(2-Benzo[b]furyl)-6,7-methylenedioxyquinolin-4-one [Compound 38] | > 1 | > 1 | > 1 | > 1 | > 1 | > 1 | > 1 | –
4 | 2-(2-Benzo[b]thienyl)-6,7-methylenedioxyquinolin-4-one [Compound 36] | > 1 | > 1 | > 1 | > 1 | > 1 | > 1 | > 1 | –
5 | 2-(2-Naphthalenyl)-6,7-methylenedioxyquinolin-4-one [Compound 40] | 0.5 | > 1 | > 1 | > 1 | > 1 | > 1 | > 1 | –
6 | 2-(2-Quinolinyl)-6,7-methylenedioxyquinolin-4-one [Compound 43] | > 5 | > 5 | > 5 | > 5 | > 5 | > 5 | > 5 | –
7 | 2-(2-fluorophenyl)-6,7-methylenedioxyquinolin-4-one [CHM-1] | – | – | – | – | – | – | – | Extension of life span of tumor-bearing mice (OVCAR-3 xenograft; 79 mg/kg): 79%; Extension of life span of tumor-bearing mice (OVCAR-3 xenograft; 134 mg/kg): 133%; Extension of life span of tumor-bearing mice (OVCAR-3 xenograft; 200 mg/kg): 124%; Maximum tolerated dose (MTD) [7]: > 200 mg/kg
8 | 2-(3-Benzo[b]furyl)-6,7-methylenedioxyquinolin-4-one [Compound 37] | 0.03 | 0.05 | 0.09 | 2.98 | 1.05 | 0.59 | 1.87 | Inhibition of Colchicine Binding % inhibition at tested concentration, 1 µM (tubulin): 39%; Inhibition of Colchicine Binding % inhibition at tested concentration, 5 µM (tubulin): 51%; Growth inhibition, NCI preliminary screening ([8]; HCC-2998, KM-12, SF-539, SNB-75, SK-MEL-5, IGROV1, OVCAR-3): significantly inhibited the growth; Cytotoxicity against leukemia cell lines, NCI preliminary screening ([8]; many leukemia cell lines (Figure 5)): potent selective cytotoxicity
9 | 2-(3-Benzo[b]thienyl)-6,7-methylenedioxyquinolin-4-one [Compound 1] | 0.17 | 0.14 | 0.06 | > 0.25 | > 0.25 | > 0.25 | > 0.25 | Inhibition of Colchicine Binding % inhibition at tested concentration, 1 µM (tubulin): 25%; Inhibition of Colchicine Binding % inhibition at tested concentration, 5 µM (tubulin): 61%
10 | 2-(3-Quinolinyl)-6,7-methylenedioxyquinolin-4-one [Compound 42] | > 0.1 | > 0.1 | > 0.1 | > 0.1 | > 0.1 | > 0.1 | > 0.1 | –
11 | 2-(4-Quinolinyl)-6,7-methylenedioxyquinolin-4-one [Compound 41] | > 5 | > 5 | > 5 | > 5 | > 5 | > 5 | > 5 | –
12 | 2-(5-Quinolinyl)-6,7-methylenedioxyquinolin-4-one [Compound 44] | > 10 | > 10 | > 10 | > 10 | > 10 | > 10 | > 10 | –
13 | COc1cccc(-c2cc(O)c3cc(N4CCCC4)ccc3n2)c1 [B, 2-(3-methoxyphenyl)-6-pyrrolinylquinolin-4-one] | – | – | – | – | – | – | – | Antitumor activity against the OVCAR-3 xenograft model (OVCAR-3 xenograft; at MTD 25 mg/kg, prior in vivo study): moderate antitumor activity; Maximum tolerated dose (MTD) [7]: 25 mg/kg
14 | O=P([O-])(O)Oc1cc(-c2ccccc2F)nc2cc3c(cc12)OCO3.[Na+] [CHM-1-P-Na] | – | – | – | – | – | – | – | Metabolism of the 6,7-methylenedioxy moiety [9]: metabolized to an ortho-quinone
15 | O=C(Nc1ccc2c(c1)OCO2)c1csc2ccccc12 [Compound 46, N-(1,3-Benzodioxol-5-yl)-1-benzothiophene-3-carboxamide] | – | – | – | – | – | – | – | IC50 [10]: > 10 µM
16 | O=C(Nc1ccc2c(c1)OCO2)c1ccc2ccccc2c1 [Compound 50, N-(1,3-Benzodioxol-5-yl)naphthalene-2-carboxamide] | – | – | – | – | – | – | – | IC50 [10]: > 10 µM
17 | O=C(Nc1ccc2c(c1)OCO2)c1ccnc2ccccc12 [Compound 51, N-(1,3-Benzodioxol-5-yl)quinoline-4-carboxamide] | – | – | – | – | – | – | – | IC50 [10]: > 10 µM
18 | O=C(Nc1ccc2c(c1)OCO2)c1cccc2ncccc12 [Compound 53, N-(1,3-Benzodioxol-5-yl)quinoline-5-carboxamide] | – | – | – | – | – | – | – | IC50 [10]: > 10 µM
